According to ChEMBL document CHEMBL1800056, “Discovery of 2-(6-{[(6-fluoroquinolin-2-yl)methyl]amino}bicyclo[3.1.0]hex-3-yl)-N-hydroxypyrimidine-5-carboxamide (CHR-3996), a class I selective orally active histone deacetylase inhibitor” (J Med Chem, 2010):
pIC50: −log10 of the molar value. Activity calls are given as the source filed them. The rule behind the calls is not given here.

Legend:
Histone deacetylase = experiment: Inhibition of HDAC in human HeLa cells nuclear extract using fluor de Lys as substrate preincubated for 5 mins by fluorometric analysis; assay type: cell-based
HCT-116 [1] = experiment: Antiproliferative activity against human HCT116 cells after 72 hrs by WST-1 assay; assay type: functional; details: Homo sapiens, HCT-116, 72 h
Summary of the method: (§1)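 Cells seeded at (1-5) × 10³/well in serum-containing medium for 24 h at 37 °C, 5% CO₂. Inhibitor added at 0.6-10000 nM for 72 h, with WST-1 pulse over the final 4 h. Formazan read at 450 nm (reference 650 nm). Expressed as % inhibition of vehicle response; GI50 is the concentration inhibiting 50% of vehicle response; n = 6 replicates.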

[2] = Ratio of GI50 for human HCT116 cells to IC50 for HDAC in human HeLa cell nuclear extracts
Summary of the method: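 Cell/enzyme ratio = HCT116 GI50 divided by HDAC IC50. Enzyme: HeLa nuclear extract (10 μg protein), 5 min preincubation, then Fluor de Lys substrate 62.5 μM, 15 min at room temperature. Stopped with developer containing trichostatin A; fluorescence ex 355/em 455 nm; eight concentrations in duplicate. Cells: HCT116, 72 h exposure (0.6-10000 nM), WST-1 read at 450 nm, n = 6.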

[3] = AUC (0 to t) in plasma of CD1 mouse at 3 mg/kg, po; assay type: ADME, organism-based; parameters: dose 3 mg/kg, route oral
Summary of the method: (§2)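 Oral cassette PK in CD1 mice: four compounds per cassette, each at 3 mg/kg po. AUC0-t (ng h/mL) measured in plasma and spleen; spleen/plasma AUC ratio reported.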

[4] = AUC (0 to t) in spleen of CD1 mouse at 3 mg/kg, po; assay type: ADME, organism-based; parameters: dose 3 mg/kg, route oral; summary of the method: as §2
[5] = Clearance in mouse liver microsomes assessed as compound remaining after 30 mins; assay type: ADME, Microsome; details: read-out: Activity
[6] = Clearance in human liver microsomes assessed as compound remaining after 30 mins; assay type: ADME, Microsome; details: read-out: Activity
Cytochrome P450 2C19 [7] = biological target: T1, Cytochrome P450 2C19 (Homo sapiens, UniProt P33261); experiment: Inhibition of CYP2C19; assay type: ADME
T1 sequence (P33261 whole entry): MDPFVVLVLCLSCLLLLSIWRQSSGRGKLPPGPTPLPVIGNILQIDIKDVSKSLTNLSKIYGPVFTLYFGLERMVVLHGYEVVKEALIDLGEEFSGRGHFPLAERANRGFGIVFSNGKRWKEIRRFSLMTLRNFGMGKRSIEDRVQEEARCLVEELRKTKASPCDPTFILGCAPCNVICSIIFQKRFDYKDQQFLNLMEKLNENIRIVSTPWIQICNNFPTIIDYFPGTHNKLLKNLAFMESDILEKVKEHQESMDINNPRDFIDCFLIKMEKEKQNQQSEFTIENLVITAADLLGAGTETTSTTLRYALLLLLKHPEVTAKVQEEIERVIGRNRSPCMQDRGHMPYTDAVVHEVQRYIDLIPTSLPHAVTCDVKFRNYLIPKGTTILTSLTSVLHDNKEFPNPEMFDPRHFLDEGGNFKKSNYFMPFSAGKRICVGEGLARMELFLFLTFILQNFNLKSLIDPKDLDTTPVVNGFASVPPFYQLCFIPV

Cytochrome P450 3A4 = Cytochrome P450 3A4 (Homo sapiens, UniProt P08684); experiment: Inhibition of CYP3A4; assay type: ADME
Chain of Cytochrome P450 3A4 (P08684 whole entry): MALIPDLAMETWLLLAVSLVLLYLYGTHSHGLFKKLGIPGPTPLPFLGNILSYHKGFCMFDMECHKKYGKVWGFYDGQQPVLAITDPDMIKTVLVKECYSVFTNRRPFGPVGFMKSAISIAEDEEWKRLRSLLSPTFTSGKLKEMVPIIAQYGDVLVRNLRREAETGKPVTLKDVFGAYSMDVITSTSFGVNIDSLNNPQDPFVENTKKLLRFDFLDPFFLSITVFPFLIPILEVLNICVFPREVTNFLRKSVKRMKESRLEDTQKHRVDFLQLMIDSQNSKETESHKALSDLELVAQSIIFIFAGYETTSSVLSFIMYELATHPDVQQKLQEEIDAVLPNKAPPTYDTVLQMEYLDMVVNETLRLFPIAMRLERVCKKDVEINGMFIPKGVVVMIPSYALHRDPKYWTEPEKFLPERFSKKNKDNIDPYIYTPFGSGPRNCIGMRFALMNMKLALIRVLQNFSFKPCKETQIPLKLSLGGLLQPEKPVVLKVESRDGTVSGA

Cytochrome P450 2C19 [8] = biological target: T1, Cytochrome P450 2C19; experiment: Inhibition of CYP 2C19 at < 10 uM; assay type: ADME
Cytochrome P450 2D6 = Cytochrome P450 2D6 (Homo sapiens, UniProt P10635); experiment: Inhibition of CYP2D6 at < 10 uM; assay type: ADME
Chain of Cytochrome P450 2D6 (P10635 whole entry): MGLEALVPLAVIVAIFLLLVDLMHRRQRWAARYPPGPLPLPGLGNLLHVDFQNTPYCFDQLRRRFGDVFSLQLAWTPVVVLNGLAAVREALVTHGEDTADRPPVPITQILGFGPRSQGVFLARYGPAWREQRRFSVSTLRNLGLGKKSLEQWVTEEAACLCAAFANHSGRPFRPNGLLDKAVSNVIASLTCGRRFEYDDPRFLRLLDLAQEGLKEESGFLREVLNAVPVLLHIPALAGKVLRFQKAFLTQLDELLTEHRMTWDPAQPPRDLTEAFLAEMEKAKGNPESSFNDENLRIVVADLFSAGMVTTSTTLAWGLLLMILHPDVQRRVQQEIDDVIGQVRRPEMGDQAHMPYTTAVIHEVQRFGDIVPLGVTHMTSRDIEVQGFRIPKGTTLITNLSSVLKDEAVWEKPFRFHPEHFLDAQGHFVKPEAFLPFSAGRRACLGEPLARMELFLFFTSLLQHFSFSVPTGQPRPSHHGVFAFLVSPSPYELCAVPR

[9] = AUC (0 to t) in dog at 1 mg/kg, iv; assay type: ADME, organism-based, Canis lupus familiaris; parameters: dose 1 mg/kg, route intravenous; details: plasma
Summary of the method: (§3)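 Dog single dose: iv 1 mg/kg in 5% DMSO-HPβC (11.25% w/v); po 10 mg/kg in 5% DMSO-saline. AUC0-t in ng h/mL, clearance in (mL/min)/kg, t1/2 in h, F in %.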

[10] = Clearance in dog at 1 mg/kg, iv; assay type: ADME, organism-based, Canis lupus familiaris; parameters: dose 1 mg/kg, route intravenous; details: in vivo; summary of the method: as §3
[11] = AUC (0 to t) in dog at 10 mg/kg, po; assay type: ADME, organism-based, Canis lupus familiaris; parameters: dose 10 mg/kg, route oral; details: plasma; summary of the method: as §3
[12] = Oral bioavailability in dog at 10 mg/kg; assay type: ADME, organism-based, Canis lupus familiaris; details: in vivo; summary of the method: as §3
Histone deacetylase 1 = Histone deacetylase 1 (Homo sapiens, UniProt Q13547); experiment: Inhibition of human recombinant HDAC1 using fluor de Lys as substrate by fluorometric analysis
Chain of Histone deacetylase 1 (Q13547 whole entry): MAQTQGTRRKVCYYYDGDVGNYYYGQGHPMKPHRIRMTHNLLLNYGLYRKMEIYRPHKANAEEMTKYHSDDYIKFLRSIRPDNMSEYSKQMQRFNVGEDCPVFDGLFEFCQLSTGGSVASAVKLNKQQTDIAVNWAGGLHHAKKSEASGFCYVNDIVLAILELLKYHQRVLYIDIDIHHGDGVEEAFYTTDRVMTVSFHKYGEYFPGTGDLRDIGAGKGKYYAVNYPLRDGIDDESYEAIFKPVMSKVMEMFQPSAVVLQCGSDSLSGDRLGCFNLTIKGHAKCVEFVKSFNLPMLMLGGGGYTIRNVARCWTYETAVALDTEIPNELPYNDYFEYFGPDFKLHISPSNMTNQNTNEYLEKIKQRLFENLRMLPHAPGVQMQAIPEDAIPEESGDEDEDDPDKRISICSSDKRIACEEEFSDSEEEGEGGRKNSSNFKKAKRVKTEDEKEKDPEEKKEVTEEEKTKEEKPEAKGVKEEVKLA

Histone deacetylase 2 = Histone deacetylase 2 (Homo sapiens, UniProt Q92769); experiment: Inhibition of human recombinant HDAC2 using fluor de Lys as substrate by fluorometric analysis
Chain of Histone deacetylase 2 (Q92769 whole entry): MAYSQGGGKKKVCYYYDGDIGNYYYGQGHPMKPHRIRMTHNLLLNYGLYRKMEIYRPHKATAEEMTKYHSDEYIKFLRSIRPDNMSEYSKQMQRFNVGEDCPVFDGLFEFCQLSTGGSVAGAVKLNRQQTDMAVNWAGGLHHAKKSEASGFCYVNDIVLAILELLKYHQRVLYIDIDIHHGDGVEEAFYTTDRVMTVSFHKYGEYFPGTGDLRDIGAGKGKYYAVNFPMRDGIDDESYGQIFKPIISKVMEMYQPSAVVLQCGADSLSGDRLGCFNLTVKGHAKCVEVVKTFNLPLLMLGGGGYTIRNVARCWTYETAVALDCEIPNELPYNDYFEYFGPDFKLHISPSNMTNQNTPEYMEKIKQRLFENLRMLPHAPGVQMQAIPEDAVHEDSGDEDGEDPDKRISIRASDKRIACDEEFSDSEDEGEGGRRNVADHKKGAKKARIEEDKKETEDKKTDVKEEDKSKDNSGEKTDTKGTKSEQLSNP

Histone deacetylase 5 = Histone deacetylase 5 (Homo sapiens, UniProt Q9UQL6); experiment: Inhibition of human recombinant HDAC5 using fluor de Lys as substrate by fluorometric analysis
Chain of Histone deacetylase 5 (Q9UQL6 whole entry): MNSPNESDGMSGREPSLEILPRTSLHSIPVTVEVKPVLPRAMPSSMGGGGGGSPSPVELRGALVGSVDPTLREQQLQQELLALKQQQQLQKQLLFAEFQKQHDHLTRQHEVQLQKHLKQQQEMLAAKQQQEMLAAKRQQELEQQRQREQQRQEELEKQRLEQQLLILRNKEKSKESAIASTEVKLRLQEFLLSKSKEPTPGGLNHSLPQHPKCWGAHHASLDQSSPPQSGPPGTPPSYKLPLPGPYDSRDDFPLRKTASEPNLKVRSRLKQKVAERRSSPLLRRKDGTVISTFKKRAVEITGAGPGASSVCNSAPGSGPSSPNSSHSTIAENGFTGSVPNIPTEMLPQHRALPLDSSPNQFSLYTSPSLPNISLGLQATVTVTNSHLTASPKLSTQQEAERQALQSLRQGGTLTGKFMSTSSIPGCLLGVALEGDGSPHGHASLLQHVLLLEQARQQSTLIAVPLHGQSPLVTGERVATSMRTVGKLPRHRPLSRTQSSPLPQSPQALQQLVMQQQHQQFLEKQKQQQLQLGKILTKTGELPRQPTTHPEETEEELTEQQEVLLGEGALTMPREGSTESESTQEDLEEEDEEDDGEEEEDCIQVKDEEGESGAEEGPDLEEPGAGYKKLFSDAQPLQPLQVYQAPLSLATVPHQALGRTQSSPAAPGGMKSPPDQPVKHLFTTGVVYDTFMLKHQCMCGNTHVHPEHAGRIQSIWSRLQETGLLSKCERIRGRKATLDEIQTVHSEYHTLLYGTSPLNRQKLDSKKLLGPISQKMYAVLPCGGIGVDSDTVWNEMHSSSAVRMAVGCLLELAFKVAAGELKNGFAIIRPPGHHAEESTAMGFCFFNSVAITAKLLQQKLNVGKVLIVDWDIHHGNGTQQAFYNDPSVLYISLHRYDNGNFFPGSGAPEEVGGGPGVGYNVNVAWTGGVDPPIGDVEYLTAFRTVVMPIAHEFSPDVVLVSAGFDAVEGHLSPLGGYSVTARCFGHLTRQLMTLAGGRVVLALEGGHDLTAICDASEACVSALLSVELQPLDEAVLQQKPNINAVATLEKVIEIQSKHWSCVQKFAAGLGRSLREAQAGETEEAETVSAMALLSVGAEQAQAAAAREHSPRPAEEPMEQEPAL

[13] = biological target: Protein deacetylase HDAC6 (Homo sapiens, UniProt Q9UBN7); experiment: Inhibition of human recombinant HDAC6 using fluor de Lys as substrate by fluorometric analysis
Chain of Protein deacetylase HDAC6 (Q9UBN7 whole entry): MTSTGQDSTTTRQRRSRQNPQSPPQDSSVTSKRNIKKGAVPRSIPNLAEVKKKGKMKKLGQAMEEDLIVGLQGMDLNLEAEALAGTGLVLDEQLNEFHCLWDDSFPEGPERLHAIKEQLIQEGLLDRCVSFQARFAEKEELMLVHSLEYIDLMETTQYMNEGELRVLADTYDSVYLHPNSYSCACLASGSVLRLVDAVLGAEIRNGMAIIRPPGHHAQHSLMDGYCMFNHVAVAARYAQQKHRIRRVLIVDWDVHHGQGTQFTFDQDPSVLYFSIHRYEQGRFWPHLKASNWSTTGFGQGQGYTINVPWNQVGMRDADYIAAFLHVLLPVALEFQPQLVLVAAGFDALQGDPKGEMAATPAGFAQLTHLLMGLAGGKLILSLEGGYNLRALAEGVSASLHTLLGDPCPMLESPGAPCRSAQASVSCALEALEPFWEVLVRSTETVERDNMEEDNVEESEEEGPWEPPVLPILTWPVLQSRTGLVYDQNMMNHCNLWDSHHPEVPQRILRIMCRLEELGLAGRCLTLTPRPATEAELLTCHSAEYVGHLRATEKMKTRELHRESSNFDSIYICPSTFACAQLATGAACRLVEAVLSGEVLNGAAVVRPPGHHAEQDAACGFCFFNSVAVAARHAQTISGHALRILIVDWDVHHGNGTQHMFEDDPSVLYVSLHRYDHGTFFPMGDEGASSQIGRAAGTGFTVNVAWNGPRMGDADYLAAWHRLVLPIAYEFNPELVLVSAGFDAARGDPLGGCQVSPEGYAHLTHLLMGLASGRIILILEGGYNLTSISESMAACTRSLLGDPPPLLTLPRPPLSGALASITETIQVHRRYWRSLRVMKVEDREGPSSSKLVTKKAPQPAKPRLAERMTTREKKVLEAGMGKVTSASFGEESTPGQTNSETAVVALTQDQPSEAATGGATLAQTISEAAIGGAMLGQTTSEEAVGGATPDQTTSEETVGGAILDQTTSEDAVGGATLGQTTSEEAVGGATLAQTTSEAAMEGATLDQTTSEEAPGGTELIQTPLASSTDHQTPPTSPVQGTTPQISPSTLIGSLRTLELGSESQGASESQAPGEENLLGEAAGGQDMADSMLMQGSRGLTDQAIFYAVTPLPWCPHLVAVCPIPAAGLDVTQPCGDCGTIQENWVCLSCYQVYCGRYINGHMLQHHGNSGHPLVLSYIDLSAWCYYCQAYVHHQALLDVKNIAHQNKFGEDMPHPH

HCT-116 [14] = experiment: Induction of apoptosis in human HCT116 cells assessed as PARP cleavage after 30 hrs by Western blot analysis; assay type: functional, cell-based
Summary of the method: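 HCT116 cells seeded at 2 × 10⁴ cells/mL and treated 24 h later for 30 h. RIPA lysates run at 10 μg/lane on 4-12% gels. Blotted with antibodies to PARP and cleaved PARP (1:1000); GAPDH as loading control; ECL detection.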

LoVo = experiment: Antiproliferative activity against human LoVo cells after 72 hrs by WST-1 assay; assay type: functional; details: Homo sapiens, LoVo, 72 h; summary of the method: as §1
DU-145 = experiment: Antiproliferative activity against human DU145 cells after 72 hrs by WST-1 assay; assay type: functional; details: DU-145, 72 h
Summary of the method: (§4)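 Cells seeded at (1-5) × 10³/well in serum-containing medium for 24 h at 37 °C, 5% CO₂. Inhibitor added at 0.6-10000 nM for 72 h, with WST-1 pulse over the final 4 h. Formazan read at 450 nm (reference 650 nm).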

PC-3 = experiment: Antiproliferative activity against human PC3 cells after 72 hrs by WST-1 assay; assay type: functional; details: PC-3, 72 h; summary of the method: as §1
HepG2 = experiment: Antiproliferative activity against human HepG2 cells after 72 hrs by WST-1 assay; assay type: functional; details: Homo sapiens, HepG2, 72 h; summary of the method: as §1
MG-63 = experiment: Antiproliferative activity against human MG63 cells after 72 hrs by WST-1 assay; assay type: functional; details: Homo sapiens, MG-63, 72 h; summary of the method: as §1
MIA PaCa-2 = experiment: Antiproliferative activity against human MIAPaCa2 cells after 72 hrs by WST-1 assay; assay type: functional; details: Homo sapiens, MIA PaCa-2, 72 h; summary of the method: as §1
A549 = experiment: Antiproliferative activity against human A549 cells after 72 hrs by WST-1 assay; assay type: functional; details: Homo sapiens, A549, 72 h; summary of the method: as §1
COR-L23 [15] = experiment: Antiproliferative activity against human COR-L23 cells after 72 hrs by WST-1 assay; assay type: functional; details: Homo sapiens, COR-L23, 72 h; summary of the method: as §1
COR-L23 [16] = experiment: Antiproliferative activity against doxorubicin-resistant human COR-L23 cells after 72 hrs by WST-1 assay; assay type: functional; details: Homo sapiens, COR-L23, 72 h; summary of the method: as §1
MOLT-4 = experiment: Antiproliferative activity against human MOLT4 cells after 72 hrs by WST-1 assay; assay type: functional; details: Homo sapiens, MOLT-4, 72 h; summary of the method: as §1
HuT78 = experiment: Antiproliferative activity against human HUT78 cells after 72 hrs by WST-1 assay; assay type: functional; details: HuT78, 72 h; summary of the method: as §4
U-937 = experiment: Antiproliferative activity against human U937 cells after 72 hrs by WST-1 assay; assay type: functional; details: Homo sapiens, U-937, 72 h; summary of the method: as §1
HCT-116 [17] = experiment: Cell cycle arrest in human HCT116 cells assessed as accumulation at sub-G1 phase at 300 nM after 15 hrs by propidium iodide staining based flow cytometric analysis; assay type: functional
HCT-116 [18] = experiment: Cell cycle arrest in human HCT116 cells assessed as accumulation at S phase at 300 nM after 15 hrs by propidium iodide staining based flow cytometric analysis; assay type: functional
HCT-116 [19] = experiment: Cell cycle arrest in human HCT116 cells assessed as accumulation at G2/M phase at 300 nM after 15 hrs by propidium iodide staining based flow cytometric analysis; assay type: functional
Spleen = experiment: Ratio of AUC (0 to t) in spleen to plasma of CD1 mouse at 3 mg/kg, po; details: in vivo

O=C(NO)c1cnc(N2C[C@@H]3[C@H](C2)[C@H]3NCc2ccc(Cl)cc2)nc1
IC50 (Histone deacetylase): 13 nM | GI50 (HCT-116 [1]): 210 nM | Ratio [2]: 16 | AUC(0-t) [3]: 58 ng·h/mL | AUC(0-t) [4]: 436 ng·h/mL | remaining at 0.5 h [5]: 43% | remaining at 0.5 h [6]: 38% | pIC50 (Cytochrome P450 2C19 [7]): 4.30 | pIC50 (Cytochrome P450 3A4): < 4.30 | inhibition (INH) (Cytochrome P450 2C19 [8]): Not Active | inhibition (INH) (Cytochrome P450 2D6): Not Active | AUC(0-t) [9]: 265 ng·h/mL | clearance [10]: 63 mL/min/kg | AUC(0-t) [11]: 1480 ng·h/mL | bioavailability [12]: 56% | pIC50 (Histone deacetylase 1): 8.22 | pIC50 (Histone deacetylase 2): 7.85 | pIC50 (Histone deacetylase 5): 6.30 | pIC50 [13]: 5.48 | Activity (HCT-116 [14]): Active | GI50 (LoVo): 310 nM | GI50 (DU-145): 92 nM | GI50 (PC-3): 260 nM | GI50 (HepG2): 470 nM | GI50 (MG-63): 1600 nM | GI50 (MIA PaCa-2): 620 nM | GI50 (A549): 500 nM | GI50 (COR-L23 [15]): 210 nM | GI50 (COR-L23 [16]): 1100 nM | GI50 (MOLT-4): 71 nM | GI50 (HuT78): 60 nM | GI50 (U-937): 120 nM | Activity (HCT-116 [17]): 23% | Activity (HCT-116 [18]): 11% | Activity (HCT-116 [19]): 33% | Ratio (Spleen): 7.5

O=C(NO)c1cnc(N2C[C@@H]3[C@H](C2)[C@H]3NCc2ccc3cc(F)ccc3n2)nc1 [NANATINOSTAT]
IC50 (Histone deacetylase): 8 nM | Ki (Histone deacetylase): 4.8 nM | GI50 (HCT-116 [1]): 72 nM | Ratio [2]: 9 | AUC(0-t) [3]: 93 ng·h/mL | AUC(0-t) [4]: 775 ng·h/mL | remaining at 0.5 h [5]: 31% | remaining at 0.5 h [6]: 21% | pIC50 (Cytochrome P450 2C19 [7]): < 4.30 | pIC50 (Cytochrome P450 3A4): 5.00 | inhibition (INH) (Cytochrome P450 2C19 [8]): Not Active | inhibition (INH) (Cytochrome P450 2D6): Not Active | AUC(0-t) [9]: 241 ng·h/mL | clearance [10]: 70 mL/min/kg | AUC(0-t) [11]: 950 ng·h/mL | bioavailability [12]: 40% | pIC50 (Histone deacetylase 1): 8.52 | pIC50 (Histone deacetylase 2): 8.40 | pIC50 (Histone deacetylase 5): 6.70 | pIC50 [13]: 5.68 | Activity (HCT-116 [14]): Active | GI50 (LoVo): 140 nM | GI50 (DU-145): 48 nM | GI50 (PC-3): 160 nM | GI50 (HepG2): 230 nM | GI50 (MG-63): 750 nM | GI50 (MIA PaCa-2): 280 nM | GI50 (A549): 250 nM | GI50 (COR-L23 [15]): 105 nM | GI50 (COR-L23 [16]): 560 nM | GI50 (MOLT-4): 31 nM | GI50 (HuT78): 31 nM | GI50 (U-937): 52 nM | Activity (HCT-116 [17]): 21% | Activity (HCT-116 [18]): 10% | Activity (HCT-116 [19]): 48% | Ratio (Spleen): 8.3
